# Measured values as given in ChEMBL document CHEMBL1140302, “Pyrrolo[1,5]benzoxa(thia)zepines as a new class of potent apoptotic agents. Biological studies and identification of an intracellular location of their drug target” (J Med Chem, 2005).
# Tests used:
# [1] = system: K562; test: Percent apoptotic activity of compound in chronic myelogenous leukemia K562 cells at 10 uM for 16 h; format: functional, Homo sapiens
# Summary of the method: (§1)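 Seeded at 3 × 10⁵ cells/mL and given compound at 10 µM final from ethanol stock (vehicle 1% ethanol) for 16 h. Cytospin, RapiDiff staining, then ~300 cells counted by light microscopy (shrinkage, blebbing, nuclear condensation/fragmentation) for percent apoptosis.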
# [2] = system: HL-60; test: Percent apoptotic activity of compound in human acute myelocytic leukemia HL-60 cells at 10 uM for 16 h; format: functional; summary of the method: as §1
# [3] = system: Mus musculus; test: Effect (30 mg/kg; i.p.) on body weight of BALB/c mice according to the qdx8 schedule; initial weight=21.02 grams; format: functional
# Summary of the method: (§2)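 Male Balb/c mice (5-6 weeks old, about 20 g), five per group, dosed ip once daily for 8 consecutive days at 30 mg/kg. Vehicle: Cremophor EL 1:1 with ethanol, then diluted 1:4 in PBS, 10 mL/kg. Vehicle-only control group. Body weight recorded. 24 h after the last dose, retro-orbital blood was taken under CO2 into heparin. RBC, WBC and PLT counted on a cell analyzer. ANOVA and Student's t test.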
# [4] = system: Mus musculus; test: Effect (30 mg/kg; i.p.) on hematology parameter of BALB/c mice as per the qdx8 schedule; format: functional; summary of the method: as §2
# [5] = system: M109; test: In vitro cytotoxic activity of compound against (M109) mouse lung carcinoma cells by sulforhodamine B (SRB) assay; format: functional, cell-based
# [6] = system: NCI-H460; test: In vitro cytotoxic activity of compound against human lung carcinoma (NCI-H460) cell lines by sulforhodamine B (SRB) assay; format: functional, cell-based
# Summary of the method: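 NCI-H460 seeded at 3 × 10³ cells/well, 24 h at 37 °C, then 24 h drug exposure at 10 decreasing concentrations (200–0.5 µM; drug in 10% DMSO in water; at least eight replicates each). PBS washes, 48 h recovery, TCA fixation, sulforhodamine B staining, bound dye read at 540 nm. IC50 (± SD) from sigmoidal curve fitting.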
# [7] = system: HT-29; test: In vitro cytotoxic activity of compound against human colon adenocarcinoma (HT-29) cell line by sulforhodamine B (SRB) assay; format: functional, cell-based
# [8] = In vitro cytotoxic activity of compound against (MesSa) human uterine sarcoma cells by sulforhodamine B (SRB) assay; format: functional, cell-based
# Summary of the method: (§3)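 Seeded at 1 × 10⁴ cells/well and grown 24 h at 37 °C; LoVo in Ham's F12, MesSa in McCoy's 5A, with 10% heat-inactivated FCS. Exposed 24 h to 10 decreasing concentrations (200–0.5 µM; dissolved in 10% DMSO in water; at least eight replicates each). Washed, 48 h recovery, TCA fixation, sulforhodamine B staining, OD 540 nm. IC50 (± SD) by sigmoidal curve fitting.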
# [9] = system: LoVo; test: In vitro cytotoxic activity of compound against (LoVo) human colon adenocarcinoma cells by sulforhodamine B (SRB) assay; format: functional, cell-based; summary of the method: as §3
SMILES,Apoptotic Activity [1] [%],Apoptotic Activity [2] [%],also measured
CCCCCC(=O)OC1=C(c2cccc3ccccc23)Oc2ccccc2[N+]2=C1CC=C2,0,0,
CCN(CC)C(=O)OC1=C(c2cccc3ccccc23)Sc2ccccc2[N+]2=C1CC=C2,7,12,
COc1ccc(C2=C(OC(=O)c3ccncc3)C3=[N+](C=CC3)c3ccccc3S2)cc1,32,31,
CCOC(=O)c1ccc2c(c1)OC(c1cccc3ccccc13)=C(OC(=O)N(C)C)C1=[N+]2C=CC1,50,49,
CC(=O)OC1=C(c2cccc3ccccc23)Oc2ccccc2[N+]2=C1CC=C2,43,42,
CN(C)C(=O)OC1=C(c2cccc3ccccc23)Oc2cc(C(=O)O)ccc2-n2cccc21,0,0,
CCCCC(=O)OC1=C(c2cccc3ccccc23)Oc2ccccc2[N+]2=C1CC=C2,0,0,
CN(C)C(=O)OC1=C(c2ccc3ccccc3c2)Oc2ccccc2[N+]2=C1CC=C2,0,0,
COc1ccc(C2=C(OC(=O)N(C)C)C3=[N+](C=CC3)c3ccccc3S2)cc1,<10,<10,
CN(C)C(=O)OC1=C(c2cccc3ccccc23)Sc2ccccc2[N+]2=C1CC=C2,39,40,
CC(=O)OC1=C(c2cccc3ccccc23)Sc2ccccc2[N+]2=C1CC=C2,41,39,
O=C(OC1=C(c2cccc3ccccc23)Sc2ccccc2[N+]2=C1CC=C2)c1ccncc1,27,55,
CN(C)C(=O)OC1=C(c2cccc3ccccc23)Oc2ccccc2[N+]2=C1CC=C2,48,44,Weight [3]: 20.8 g; PLT [4]: 354 10E3/mm3; RBC [4]: 9.45 10E6/mm3; WBC [4]: 7.03 10^3/mm³; IC50 [5]: 1.8 µM; IC50 [6]: 1.7 µM; IC50 [7]: 1.9 µM; IC50 [8]: 7.1 µM; IC50 [9]: 9.2 µM
CC(=O)OC1=C(c2ccccc2)Oc2ccccc2[N+]2=C1CC=C2,0,0,
